For orientation: IC50 means the concentration at which inhibition is half-maximal. By inhibition is commonly meant the percentage by which the read-out fell short of the control.

The source made the active and inactive calls. No cut-off for these calls is given here.

For data set [1], the system named is MCF7. Nature of the data set: Antiproliferative activity against human MCF7 cells assessed as cell growth inhibition incubated for 48 hr by MTT assay. Conditions: MCF7, 48 h. (In general: Formazan colour is commonly taken as a measure of viable cells.)
Data set [2] relates to A549. Nature of the data set: Antiproliferative activity against human A549 cells assessed as cell growth inhibition incubated for 48 hr by MTT assay. Conditions: A549, 48 h.
Data set [3] has as its system MDA-MB-231. Nature of the data set: Antiproliferative activity against human MDA-MB-231 cells assessed as cell growth inhibition incubated for 48 hr by MTT assay. Type of data set: functional, cell-based. Put shortly: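 MTT titration: cells seeded 1×10^4/well for 24 h, then treated 48 h at 37 °C, 5% CO2 with 2.5, 5, 10, 20 μM. MTT 0.5 mg ml⁻¹ for 2 h, formazan in DMSO read at 570 nm; viability relative to 0.1% DMSO control. IC50 is the mean of three replicate experiments ± SD.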

Data set [4] concerns the target Tubulin. Kind of data set: Inhibition of tubulin polymerization in human MCF7 cells by ELISA. It counts as cell-based. For orientation: ELISA stands for enzyme-linked immunosorbent assay.
Data set [5] has as its target T1, Tubulin (Sus scrofa) (UniProt P02554+P02550). Kind of data set: Inhibition of porcine Tubulin polymerization assessed as increase in AUC by measuring fluorescence at 15 uM incubated for 1 hr by fluorescence microscopy. It counts as protein assay.
Data set [6] has as its system MCF7. Kind of data set: Antiproliferative activity against human MCF7 cells assessed as cell growth inhibition at 10 uM incubated for 48 hr by MTT assay. Type of data set: functional. In outline: (§1)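 Cells in RPMI with 10% FBS, 1% pen/strep at 37 °C, 5% CO2. […] MTT 0.5 mg ml⁻¹ for 2 h, formazan dissolved in DMSO, A570; viability = OD treated/OD control × 100. Triplicate.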

A short description of data set [7]: Antiproliferative activity against human F180 cells assessed as cell growth inhibition at 10 uM incubated for 48 hr by MTT assay. It counts as toxicity, cell-based. Conditions: f180, 48 h. In outline: as §1
Data set [8] relates to MDA-MB-231. Kind of data set: Antiproliferative activity against human MDA-MB-231 cells assessed as cell growth inhibition at 10 uM incubated for 48 hr by MTT assay. It counts as functional. Put shortly:
as §1

Data set [9] deals with A549. Kind of data set: Antiproliferative activity against human A549 cells assessed as cell growth inhibition at 10 uM incubated for 48 hr by MTT assay. It counts as functional. Put shortly:
as §1

The target in data set [10] is T2, Tubulin (Homo sapiens) (UniProt P68371+Q9H4B7+P0DPH7+P68366+Q13509+Q71U36+P04350+Q3ZCM7+P07437+P68363+Q9BQE3+Q6PEY2+Q13885+Q9BVA1+Q9BUF5). Nature of the data set: Inhibition of tubulin polymerization in human A549 cells assessed as inhibition of microtubule spindle formation with irregular morphology at 13 uM incubated for 24 hrs by immunofluorescence assay. It counts as cell-based. Put shortly: (§2)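 Fixed in 3.7% paraformaldehyde, permeabilised with 0.1% Triton X-100, blocked with 1% BSA 1 h, anti-β-tubulin mouse mAb overnight at 4 °C, Alexa Fluor 488 secondary, DAPI; fluorescence microscopy.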

Data set [11] has as its target T2, Tubulin (Homo sapiens). Nature of the data set: Inhibition of tubulin polymerization in human A549 cells assessed as inhibition of microtubule spindle formation with irregular morphology at 9 uM incubated for 24 hrs by immunofluorescence assay. Type of data set: cell-based. Put shortly: as §2
Data set [12] relates to MCF7. Nature of the data set: Induction of apoptosis in human MCF7 cells assessed as late apoptotic cells at 6 uM incubated for 24 hrs by Annexin V-FITC/propidium iodide staining based flow cytometry (reference value: 0.17 %). Type of data set: functional. For orientation: A flow cytometer gives signals particle by particle.
For data set [13], the system named is MCF7. Kind of data set: Induction of apoptosis in human MCF7 cells assessed as necrotic cells at 6 uM incubated for 24 hrs by Annexin V-FITC/propidium iodide staining based flow cytometry (reference value: 0.76 %). Type of data set: functional.
The test system of data set [14] is MCF7. Nature of the data set: Cell cycle arrest in human MCF7 assessed as accumulation at G1 phase at 6 uM incubated for 24 hrs by propidium iodide staining flow cytometry. Type of data set: functional. Put shortly:
(§3)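 MCF-7 cells exposed to 6 μM for 24 h, DMSO vehicle control. Cells harvested, fixed in 70% ethanol on ice 15 min, then stained 1 h at room temperature with PI solution containing 0.1 mg mL⁻¹ RNaseA and 0.05% Triton X-100. DNA content read by flow cytometry; percentage of cells in each phase.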

The test system of data set [15] is MCF7. Kind of data set: Cell cycle arrest in human MCF7 assessed as accumulation at S phase at 6 uM incubated for 24 hrs by propidium iodide staining flow cytometry. Type of data set: functional. Put shortly:
as §3

Data set [16] concerns MCF7. Nature of the data set: Cell cycle arrest in human MCF7 assessed as accumulation at pre G phase at 6 uM incubated for 24 hrs by propidium iodide staining flow cytometry. Type of data set: functional. In outline: as §3
In data set [17] the test system is MCF7. Nature of the data set: Induction of apoptosis in human MCF7 cells assessed as Bax level at 6 uM incubated for 24 hrs by ELISA. It counts as functional. Put shortly:
(§4)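 MCF-7 in RPMI1640 with 10% FBS, exposed to 6 μM for 24 h, lysed in cell extraction buffer, lysate diluted in standard diluent; Bax (pg ml⁻¹) and Bcl2 (ng ml⁻¹) measured by ELISA. Mean of three replicates ± SD.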

In data set [18] the test system is MCF7. Nature of the data set: Cell cycle arrest in human MCF7 assessed as accumulation at G2/M phase at 6 uM incubated for 24 hrs by propidium iodide staining flow cytometry. It counts as functional. In outline:
as §3

Data set [19] relates to MCF7. Kind of data set: Induction of apoptosis in human MCF7 cells assessed as Bcl-2 level at 6 uM incubated for 24 hrs by ELISA. It counts as functional. Put shortly:
as §4

Data set [20] deals with MCF7. Kind of data set: Induction of apoptosis in human MCF7 cells assessed as early apoptotic cells at 6 uM incubated for 24 hrs by Annexin V-FITC/propidium iodide staining based flow cytometry (reference value: 0.55 %). It counts as functional.
The subject of data set [21] is MCF7. Kind of data set: Induction of apoptosis in human MCF7 cells assessed as Caspase-9 level at 6 uM incubated for 24 hrs by ELISA. It counts as functional. Put shortly: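 MCF-7 cells incubated with or without 6 μM for 24 h, washed in PBS, lysed; caspase-9 in lysates quantified by ELISA kit (ng ml⁻¹). Mean of three replicates ± SD.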
Data set [22] concerns the target T1, Tubulin (Sus scrofa). Nature of the data set: Inhibition of porcine Tubulin polymerization assessed as decrease in AUC by measuring fluorescence at 15 uM incubated for 1 hr by fluorescence microscopy. Type of data set: protein assay. Put shortly:
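Porcine tubulin at 2 mg ml⁻¹ in 80 mM PIPES, 2 mM MgCl₂, 0.5 mM EGTA pH 6.9, with 10 μM fluorescent reporter, 1 mM GTP and 15% glycerol, in a pre-warmed plate. […] Fluorescence (ex 360, em 450 nm) read once per min for 60 min at 37 °C. Area under the curve scored against the untreated control, taken as 100%.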

[23] abbreviates: Homo sapiens, MDA-MB-231, 48 h, read-out: IC50.

T1 sequence (P02550 whole entry, looked up): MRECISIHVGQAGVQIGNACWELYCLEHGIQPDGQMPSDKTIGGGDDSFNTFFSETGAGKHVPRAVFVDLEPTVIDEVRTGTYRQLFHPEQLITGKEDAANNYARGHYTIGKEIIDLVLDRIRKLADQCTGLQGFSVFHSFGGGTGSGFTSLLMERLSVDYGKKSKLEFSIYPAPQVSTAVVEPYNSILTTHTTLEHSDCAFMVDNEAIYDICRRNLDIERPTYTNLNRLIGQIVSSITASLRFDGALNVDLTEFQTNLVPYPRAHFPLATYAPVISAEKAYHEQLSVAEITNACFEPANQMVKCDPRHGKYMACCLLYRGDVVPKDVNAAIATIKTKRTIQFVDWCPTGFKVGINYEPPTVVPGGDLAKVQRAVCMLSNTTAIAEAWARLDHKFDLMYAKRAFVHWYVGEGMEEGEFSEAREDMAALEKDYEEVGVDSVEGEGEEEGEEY
T1 sequence (P02554 whole entry, looked up): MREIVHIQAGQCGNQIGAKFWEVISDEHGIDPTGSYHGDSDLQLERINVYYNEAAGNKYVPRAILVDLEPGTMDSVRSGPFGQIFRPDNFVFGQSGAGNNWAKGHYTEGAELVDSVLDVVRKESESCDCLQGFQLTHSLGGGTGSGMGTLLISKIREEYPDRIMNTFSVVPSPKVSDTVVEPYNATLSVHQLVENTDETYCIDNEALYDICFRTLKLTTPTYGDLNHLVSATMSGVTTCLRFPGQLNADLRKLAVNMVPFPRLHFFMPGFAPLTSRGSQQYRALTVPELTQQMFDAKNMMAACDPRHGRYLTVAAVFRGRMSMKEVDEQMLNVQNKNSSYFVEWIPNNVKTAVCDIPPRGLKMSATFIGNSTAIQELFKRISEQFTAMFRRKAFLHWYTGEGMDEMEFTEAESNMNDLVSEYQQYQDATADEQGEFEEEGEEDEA

For `CC(=O)O[C@H]1C(=O)[C@@]2(C)[C@H]([C@H](OC(=O)c3ccccc3)[C@]3(O)C[C@H](OC(=O)[C@H](O)[C@@H](NC(=O)c4ccccc4)c4ccccc4)C(C)=C1C3(C)C)[C@]1(OC(C)=O)CO[C@@H]1C[C@@H]2O` [PACLITAXEL], the IC50 came out at 0.0061 µM in [1], 0.015 µM in data set [2] and 0.0193 µM in [3] (setting [23]).

As for `COc1cc2c(=O)c(C(=O)c3ccc(F)cc3)cn(CC(=O)Nc3ccc(F)c(F)c3)c2cc1OC`, the IC50 in data set [1] was 12 µM; in [4] it was 13.1 µM; in [2], 13.2 µM; in [3] (time 48 hrs), 14.1 µM. In addition, the inhibition result in [5] and in data set [10] was “Active” each time. Further, the figures for the inhibition at 10 µM in [6], in data set [8] and in [9] were 50%, 80% and 20%, respectively. For the same compound, the Activity entry in data set [7] is “Toxic”.

Take `COc1ccc(C(=O)c2cn(CC(=O)Nc3ccc(F)cc3)c3cc(OC)c(OC)cc3c2=O)cc1`: the inhibition entry in data set [11] and in [5] was “Active” in each case. The IC50 in data set [1] was found to be 11 µM; in data set [4], 12.8 µM; in data set [2], 9.4 µM; in [3] (setting [23]), 19.5 µM. Moreover, the inhibition at 10 µM in [6], in data set [8] and in [9] was 50% each time. Further, in data set [7], the Activity entry is recorded as “Toxic”.

`CCOc1ccc(C2C3=C(CCCC3=O)Nc3c2c(C)nn3-c2nc(C)cc(C)n2)cc1OC` (stereo not given): the IC50 in data set [1] is 23.2 µM; in data set [2], over 20 µM; in data set [3] (setting [23]) it was over 23 µM. Also, the inhibition at 10 µM in data set [6], in data set [8] and in data set [9] was 40% in each case. The Activity result in [7] is reported as “Toxic”.

With `COc1ccc(C2CC(O)=Nc3c2ncn3-c2cccc(C(F)(F)F)c2)cc1O` (stereo not given), the Activity is 14.29% in data set [12]; 7.11% in data set [13]; 53.91% in data set [14]; 42.71% in [15]; 1.48% in data set [16]; 207.6 pg/mL in [17]. In addition, the Activity result in [7] was “Toxic”; in data set [18], 3.38%; in data set [19] it was 2.1 ng/mL; in data set [20], 5.96%; in data set [21], 13.7 ng/mL. Besides, the inhibition at 10 µM in data set [6] was found to be 50%; in data set [8], 60%; in data set [9] it was 40%. Also, the inhibition entry in [22] was “Active”.

The values above are taken from ChEMBL document CHEMBL5108041, “Identification and validation of novel microtubule suppressors with an imidazopyridine scaffold through structure-based virtual screening and docking” (RSC Med Chem, 2022).
